Test results as given in ChEMBL document CHEMBL4138091, “Quinazoline based α1-adrenoreceptor antagonists with potent antiproliferative activity in human prostate cancer cell lines” (Eur J Med Chem, 2017).
pIC50, pKi: −log10 of the molar value. Calls of active or inactive are those of the source. The calls are words filed in the database; no cut-off is given here.

Assays:
[1] = biological target: T1, Alpha-1A adrenergic receptor (Homo sapiens, UniProt P35348); assay: Displacement of [3H]prazosin from human alpha1A adrenoceptor expressed in CHO cell membranes after 30 mins
T1 sequence (P35348 whole entry): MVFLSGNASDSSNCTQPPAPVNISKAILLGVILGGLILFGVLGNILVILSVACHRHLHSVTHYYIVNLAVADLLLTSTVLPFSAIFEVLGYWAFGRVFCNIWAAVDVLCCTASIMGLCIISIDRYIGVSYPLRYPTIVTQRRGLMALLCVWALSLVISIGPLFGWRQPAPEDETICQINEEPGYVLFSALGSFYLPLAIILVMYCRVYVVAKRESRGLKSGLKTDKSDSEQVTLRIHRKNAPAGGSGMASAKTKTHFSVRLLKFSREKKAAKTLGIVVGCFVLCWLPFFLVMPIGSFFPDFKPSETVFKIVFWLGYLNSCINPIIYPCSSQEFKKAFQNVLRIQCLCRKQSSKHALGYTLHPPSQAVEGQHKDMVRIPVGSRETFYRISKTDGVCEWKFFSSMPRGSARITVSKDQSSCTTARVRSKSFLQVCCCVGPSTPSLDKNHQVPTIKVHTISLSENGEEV

[2] = biological target: T2, Alpha-1B adrenergic receptor (Homo sapiens, UniProt P35368); assay: Displacement of [3H]prazosin from human alpha1B adrenoceptor expressed in CHO cell membranes after 30 mins
T2 sequence (P35368 whole entry): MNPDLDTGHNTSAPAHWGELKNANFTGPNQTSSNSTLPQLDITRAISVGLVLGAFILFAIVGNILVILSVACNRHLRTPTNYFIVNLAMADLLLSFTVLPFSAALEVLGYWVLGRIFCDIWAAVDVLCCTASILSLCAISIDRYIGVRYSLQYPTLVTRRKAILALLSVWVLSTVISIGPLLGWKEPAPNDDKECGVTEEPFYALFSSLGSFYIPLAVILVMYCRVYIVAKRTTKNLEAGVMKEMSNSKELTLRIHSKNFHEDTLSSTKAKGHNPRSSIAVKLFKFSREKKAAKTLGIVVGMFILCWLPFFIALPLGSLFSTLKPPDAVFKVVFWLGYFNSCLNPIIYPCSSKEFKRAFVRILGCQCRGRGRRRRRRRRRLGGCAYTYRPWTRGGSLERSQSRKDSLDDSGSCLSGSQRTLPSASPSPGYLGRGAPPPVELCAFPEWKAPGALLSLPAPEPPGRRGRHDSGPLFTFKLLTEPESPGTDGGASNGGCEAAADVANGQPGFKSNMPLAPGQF

[3] = biological target: T3, Alpha-1D adrenergic receptor (Homo sapiens, UniProt P25100); assay: Displacement of [3H]prazosin from human alpha1D adrenoceptor expressed in CHO cell membranes after 30 mins
T3 sequence (P25100 whole entry): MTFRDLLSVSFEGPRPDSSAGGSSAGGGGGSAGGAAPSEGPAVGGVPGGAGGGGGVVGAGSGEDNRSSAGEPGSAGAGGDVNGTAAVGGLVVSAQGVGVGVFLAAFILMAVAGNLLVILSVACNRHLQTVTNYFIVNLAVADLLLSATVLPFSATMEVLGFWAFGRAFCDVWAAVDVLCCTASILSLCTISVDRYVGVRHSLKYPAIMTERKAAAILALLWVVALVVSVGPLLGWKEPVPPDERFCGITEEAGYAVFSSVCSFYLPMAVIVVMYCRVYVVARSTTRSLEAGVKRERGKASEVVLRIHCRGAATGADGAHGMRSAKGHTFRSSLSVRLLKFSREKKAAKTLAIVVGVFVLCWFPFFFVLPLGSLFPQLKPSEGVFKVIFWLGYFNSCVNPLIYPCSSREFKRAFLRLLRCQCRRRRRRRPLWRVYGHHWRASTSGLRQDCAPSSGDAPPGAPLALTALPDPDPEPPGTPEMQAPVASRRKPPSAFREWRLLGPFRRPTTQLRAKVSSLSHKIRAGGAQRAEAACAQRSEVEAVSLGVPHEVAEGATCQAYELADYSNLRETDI

[4] = tested on: Panel NCI-60 (60 carcinoma cell lines); assay: Antiproliferative activity against human NCI60 cells at 10 uM after 48 hrs by SRB assay; format: functional, cell-based
Method in brief: (§1)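 NCI one-dose screen at 10 µM across 60 human tumour lines, 48 h exposure; growth given relative to no-drug control and to time-zero cell number, so 0–100 means inhibition and below 0 lethality; 100 means no inhibition.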

DU-145 [5] = assay: Antiproliferative activity against human DU145 cells at 0.1 to 50 uM after 120 hrs by MTT assay; format: functional, cell-based
Method in brief: (§2)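 DU-145, PC-3 and LNCaP cells grown in RPMI with 10% fetal calf serum, 37 °C, 5% CO₂; seeded at 5 × 10³ cells/well, exposed to 0.1–50 µM for 120 h. After PBS wash, MTT (5 mg/mL) in PBS 4 h, formazan dissolved in isopropanol, read at 570 nm. Viability as % of untreated; IC50 from at least three independent dose-response curves.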

PC-3 [6] = assay: Antiproliferative activity against human PC3 cells at 0.1 to 50 uM after 120 hrs by MTT assay; format: functional, cell-based; method in brief: as §2
LNCaP [7] = assay: Antiproliferative activity against human LNCAP cells at 0.1 to 50 uM after 120 hrs by MTT assay; format: functional, cell-based; method in brief: as §2
LNCaP [8] = assay: Induction of necrosis in human LNCAP cells assessed as loss of plasma membrane integrity at 1 to 10 uM after 24 hrs by trypan blue staining-based Neubauer hemocytometric method; format: functional, cell-based
Method in brief: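 LNCaP cells seeded at 1 × 10⁶ cells/well, treated 1–10 µM for 24 h at 37 °C, 5% CO₂; scraped into PBS, mixed 1:1 with 0.5% trypan blue, counted on a Neubauer hemocytometer; percentage of stained cells from at least 3 separate counts.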

LNCaP [9] = assay: Induction of apoptosis in human LNCAP cells assessed as increase in DNA fragmentation at 1 to 10 uM after 24 hrs by spectrophotometer relative to control; format: functional
Method in brief: (§3)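 LNCaP cells seeded at 1 × 10³ cells/well, treated 1–10 µM for 24 h at 37 °C, 5% CO₂; lysed 30 min, centrifuged, supernatant ELISA with biotin anti-histone and peroxidase anti-DNA antibodies on streptavidin plate, ABTS 20 min, read 405 nm. Fold increase = treated/untreated absorbance; mean ± SD, three independent experiments.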

LNCaP [10] = assay: Antioxidant activity in human LNCAP cells assessed as inhibition of t-BuOOH-induced ROS level at 1 to 10 uM after 30 mins by DCFH-DA dye-based spectrofluorometric analysis relative to control; format: functional
LNCaP [11] = assay: Prooxidant activity in human LNCAP cells assessed as increase in depletion of intercellular GSH level at 1 to 10 uM after 24 hrs by MCB dye-based spectrofluorometric analysis; format: functional, cell-based
Method in brief: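 LNCaP cells seeded at 2 × 10⁴ cells/well, treated 1–10 µM for 24 h at 37 °C, 5% CO₂; washed, 50 µM monochlorobimane in PBS 30 min at 37 °C, fluorescence read at excitation 360 nm, emission 465 nm; arbitrary fluorescence units; mean ± SD, three independent experiments.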

DU-145 [12] = assay: Antiproliferative activity against human DU145 cells at 10 uM after 48 hrs by SRB assay relative to control; format: functional; method in brief: as §1
PC-3 [13] = assay: Growth inhibition of human PC3 cells at 10 uM after 48 hrs by SRB assay relative to control; format: functional; conditions: PC-3, 48 h, read-out: GI; method in brief: as §1
DU-145 [14] = assay: Antiproliferative activity against human DU145 cells after 120 hrs by MTT assay; format: functional, cell-based; conditions: DU-145, 120 h; method in brief: as §2
PC-3 [15] = assay: Antiproliferative activity against human PC3 cells after 120 hrs by MTT assay; format: functional, cell-based; conditions: PC-3, 120 h; method in brief: as §2
LNCaP [16] = assay: Antiproliferative activity against human LNCAP cells after 120 hrs by MTT assay; format: functional, cell-based; method in brief: as §2
Homo sapiens [17] = organism: Homo sapiens; assay: Selectivity ratio of Ki for human alpha1A adrenoceptor to Ki for human alpha1B adrenoceptor
Homo sapiens [18] = organism: Homo sapiens; assay: Selectivity ratio of Ki for human alpha1D adrenoceptor to Ki for human alpha1B adrenoceptor
[19] = Selectivity index, ratio of cytotoxic concentration for HGF cells to IC50 for human LNCAP cells; format: toxicity; conditions: HGF cells and LNCAP cells, read-out: Selectivity Index
[20] = Selectivity index, ratio of cytotoxic concentration for HGF cells to IC10 for human LNCAP cells; format: toxicity; conditions: HGF cells and LNCAP cells, read-out: Selectivity Index
LNCaP [21] = assay: Induction of apoptosis in human LNCAP cells assessed as increase in DNA fragmentation after 24 hrs by spectrophotometer; format: functional, cell-based; method in brief: as §3
LNCaP [22] = assay: Antioxidant activity in human LNCAP cells assessed as inhibition of t-BuOOH-induced ROS level after 30 mins by DCFH-DA dye-based spectrofluorometric analysis; format: functional, cell-based
LNCaP [23] = assay: Antioxidant activity in human LNCAP cells assessed as inhibition of t-BuOOH-induced ROS level at 1 to 10 uM after 24 hrs by DCFH-DA dye-based spectrofluorometric analysis; format: functional, cell-based
LNCaP [24] = assay: Induction of ROS generation in human LNCAP cells after 24 hrs by DCFH-DA dye-based spectrofluorometric analysis; format: functional, cell-based
Method in brief: (§4)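 LNCaP cells seeded at 2 × 10⁴ cells/well, exposed to compounds (1–10 µM) for 24 h; then loaded with 5 µM DCFH-DA in PBS, 37 °C, 5% CO₂, 30 min, washed, fluorescence read (excitation 485 nm). Antioxidant lines involve t-BuOOH challenge. Output as fold increase of intracellular ROS over untreated; mean ± SD, three independent experiments.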

LNCaP [25] = assay: Induction of ROS generation in human LNCAP cells at 1 to 10 uM after 24 hrs by DCFH-DA dye-based spectrofluorometric analysis relative to control; format: functional; method in brief: as §4

Compound	pKi [1]	pKi [2]	pKi [3]	Activity [4]	Activity (DU-145 [5])	Activity (PC-3 [6])	Activity (LNCaP [7])	Activity (LNCaP [8])	Activity (LNCaP [11])	further results
COc1cc2nc(N3CCC[C@H](NC(=O)c4ccco4)C3)nc(N)c2cc1OC	9.20	9.55	9.48	inactive	inactive	inactive	inactive			
COc1cc2nc(N3CCC[C@H](NC(=O)[C@H]4COc5ccccc5O4)C3)nc(N)c2cc1OC	7.74	7.20	7.31	inactive	inactive	inactive	inactive			
COc1cc2nc(N3CCC[C@@H](NC(=O)[C@@H]4COc5ccccc5O4)C3)nc(N)c2cc1OC	< 6.00	6.50	< 6.00							
COc1cc2nc(N3CCC[C@H](NC4=CC(=O)c5ccccc5C4=O)C3)nc(N)c2cc1OC	8.15	9.28	8.67	Active				inactive	Active	Activity (DU-145 [12]): 54%; inhibition of growth at 10 µM (PC-3 [13]): 77%; pIC50 (DU-145 [14]): 4.73; pIC50 (PC-3 [15]): 4.74; pIC50 (LNCaP [16]): 5.20; Ratio Ki (Homo sapiens [17]): 13; Ratio Ki (Homo sapiens [18]): 4; selectivity ratio [19]: 4.7; selectivity ratio [20]: 9.1; fold change (FC) (LNCaP [9]): 9.9; Activity (LNCaP [21]): Dose-dependent effect; inhibition (LNCaP [22]): Dose-dependent effect; inhibition (INH) (LNCaP [10]): 34%; inhibition (LNCaP [23]): inactive; Activity (LNCaP [24]): Dose-dependent effect; Activity (LNCaP [25]): 56%

Continued, in another order:

pKi [1]	pKi [2]	pKi [3]	Compound	Activity [4]	Activity (DU-145 [5])	Activity (PC-3 [6])	Activity (LNCaP [7])	Activity (LNCaP [8])	Activity (LNCaP [11])	further results
< 6.00	6.75	6.99	COc1cc2nc(N3CCC[C@@H](N)C3)nc(N)c2cc1OC							
6.72	7.26	7.55	COc1cc2nc(N3CCC[C@H](N)C3)nc(N)c2cc1OC	inactive	inactive	inactive	inactive	inactive	inactive	Activity (LNCaP [9]): inactive; inhibition (LNCaP [10]): inactive
